Results on six compounds are retold here after ChEMBL document CHEMBL1212781, “VIM-19, a metallo-beta-lactamase with increased carbapenemase activity from Escherichia coli and Klebsiella pneumoniae” (2010).

For orientation: Km means the substrate concentration at which the rate is half of its maximum. The term kcat denotes the maximal rate divided by the concentration of active sites. In general, kcat/Km refers to the turnover number divided by the Michaelis constant.

≈ marks a conversion by molar mass, not a printed value. Bounds are passed on as bounds.

Data set [1] has as its system Escherichia coli. Description: Antimicrobial activity in Escherichia coli DIH-1 expressing beta-lactamase VIM-19 by Etest. Format: functional. The method, boiled down: (§1)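 MICs read by Etest on Mueller-Hinton agar incubated at 37°C. Susceptibility was categorized according to CLSI guidelines. Transconjugants were obtained in E. coli J53 by liquid mating at 37°C, with selection on agar containing amoxicillin (50 μg/ml) and azide (100 μg/ml).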

Data set [2] concerns Klebsiella pneumoniae. Description: Antimicrobial activity in Klebsiella pneumoniae DIH-2 clinical isolate expressing beta-lactamase VIM-19 by Etest. The class given is functional.
The test system of data set [3] is Escherichia coli. Put plainly: microbe, parasite or virus in culture. The class given is functional. As to conditions: TOP10.
Data set [4] relates to Escherichia coli. Description: microbe, parasite or virus in culture. Format: functional. As to conditions: TOP10. This is another data set of the same source.
Data set [5] deals with Escherichia coli. Description: microbe, parasite or virus in culture. Format: functional. As to conditions: TOP10. The source holds these as a separate data set.
Data set [6] has as its system Escherichia coli. Description: microbe, parasite or virus in culture. The class given is functional. As to conditions: TOP10. This is another data set of the same source.
Data set [7] deals with Escherichia coli. Put plainly: Antimicrobial activity in Escherichia coli J53 transconjugate with Escherichia coli DIH-1 expressing natural plasmid containing beta-lactamase VIM-19. The class given is functional. The essentials:
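Transconjugants came from liquid mating-out at 37°C with azide-resistant E. coli J53 as recipient, selected on agar with amoxicillin (50 μg/ml) plus azide (100 μg/ml). MICs were then read by Etest on Mueller-Hinton agar at 37°C and interpreted per CLSI.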

Data set [8] deals with Escherichia coli. Description: Antimicrobial activity in Escherichia coli TOP10 strain. The class given is functional. The method, boiled down: (§2)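 MICs were determined by Etest on Mueller-Hinton agar plates incubated at 37°C. Susceptibility was interpreted according to CLSI guidelines.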
Data set [9] has as its system Escherichia coli. Put plainly: Antimicrobial activity in Escherichia coli J53 strain. Format: functional. The essentials:
as §2

Data set [10] concerns CC(C)(O/N=C(\C(=O)N[C@@H]1C(=O)N2C(C(=O)[O-])=C(C[n+]3ccccc3)CS[C@H]12)c1csc(N)n1)C(=O)O. Description: (§3) Hydrolytic activity of beta-lactamase VIM-1 expressed in Escherichia coli TOP10 by spectrophotometry.
The test system of data set [11] is CC1(C)S[C@@H]2[C@H](NC(=O)Cc3ccccc3)C(=O)N2[C@H]1C(=O)O. Described as §3.
The subject of data set [12] is CCN1CCN(C(=O)N[C@@H](C(=O)N[C@@H]2C(=O)N3[C@@H]2SC(C)(C)[C@@H]3C(=O)O)c2ccccc2)C(=O)C1=O. Described as §3.
In data set [13] the test system is CO/N=C(\C(=O)N[C@@H]1C(=O)N2C(C(=O)O)=C(COC(C)=O)CS[C@H]12)c1csc(N)n1. The description is as §3.
Data set [14] relates to CO[C@@]1(NC(=O)Cc2cccs2)C(=O)N2C(C(=O)O)=C(COC(N)=O)CS[C@@H]21. Described as §3.
The test system of data set [15] is C[C@@H](O)[C@H]1C(=O)N2C(C(=O)O)=C(S[C@@H]3CN[C@H](C(=O)N(C)C)C3)[C@H](C)[C@H]12. The data set is described as §3.
Data set [16] concerns CC(C)(O/N=C(\C(=O)N[C@@H]1C(=O)N2C(C(=O)[O-])=C(C[n+]3ccccc3)CS[C@H]12)c1csc(N)n1)C(=O)O. Description: (§4) Ratio of Kcat to Km for beta-lactamase VIM-1 expressed in Escherichia coli TOP10 by spectrophotometry.
Data set [17] concerns CC1(C)S[C@@H]2[C@H](NC(=O)Cc3ccccc3)C(=O)N2[C@H]1C(=O)O. The description is as §4.
For data set [18], the system named is CCN1CCN(C(=O)N[C@@H](C(=O)N[C@@H]2C(=O)N3[C@@H]2SC(C)(C)[C@@H]3C(=O)O)c2ccccc2)C(=O)C1=O. Described as §4.
Data set [19] concerns CO/N=C(\C(=O)N[C@@H]1C(=O)N2C(C(=O)O)=C(COC(C)=O)CS[C@H]12)c1csc(N)n1. The data set is described as §4.
Data set [20] concerns CO[C@@]1(NC(=O)Cc2cccs2)C(=O)N2C(C(=O)O)=C(COC(N)=O)CS[C@@H]21. Described as §4.
The test system of data set [21] is C[C@@H](O)[C@H]1C(=O)N2C(C(=O)O)=C(S[C@@H]3CN[C@H](C(=O)N(C)C)C3)[C@H](C)[C@H]12. Described as §4.
The subject of data set [22] is Escherichia coli. Put plainly: Antimicrobial activity in Escherichia coli DIH-1 expressing beta-lactamase VIM-19 by Etest in presence of 4 ug/ml clavulanic acid. Format: functional. The method, boiled down:
as §1

For data set [23], the system named is Klebsiella pneumoniae. Put plainly: Antimicrobial activity in Klebsiella pneumoniae DIH-2 clinical isolate expressing beta-lactamase VIM-19 by Etest in presence of 4 ug/ml clavulanic acid. Format: functional. The method, boiled down: as §1
Data set [24] concerns Escherichia coli. Put plainly: Antimicrobial activity in Escherichia coli TOP10 hourbouring recombinant plasmid VIM-19 by Etest in presence of 4 ug/ml clavulanic acid. Format: functional. The method, boiled down: as §1
The test system of data set [25] is Escherichia coli. Put plainly: Antimicrobial activity in Escherichia coli TOP10 hourbouring recombinant plasmid VIM-4 by Etest in presence of 4 ug/ml clavulanic acid. The class given is functional. The method, boiled down:
as §1

Data set [26] deals with Escherichia coli. Put plainly: Antimicrobial activity in Escherichia coli J53 transconjugate with Escherichia coli DIH-1 expressing natural plasmid containing beta-lactamase VIM-19 in presence of 4 ug/ml clavulanic acid. The class given is functional. The essentials: as §1
The subject of data set [27] is Escherichia coli. Put plainly: Antimicrobial activity in Escherichia coli TOP10 strain in presence of 4 ug/ml clavulanic acid. The class given is functional. The method, boiled down: (§5)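 MIC by Etest on Mueller-Hinton agar plates at 37°C, with susceptibility interpreted per CLSI guidelines.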
The test system of data set [28] is Escherichia coli. Description: Antimicrobial activity in Escherichia coli J53 strain in presence of 4 ug/ml clavulanic acid. Format: functional. The essentials:
as §5

For `CO/N=C(\C(=O)N[C@@H]1C(=O)N2C(C(=O)[O-])=C(C[n+]3cccc4c3CCC4)CS[C@H]12)c1csc(N)n1` [CEFPIROME], the MIC against Escherichia coli [1] is 32 mg/L (≈ 62.2 µM); against Klebsiella pneumoniae [2], 64 mg/L (≈ 124 µM); in the data set on Escherichia coli [3] it was 2 mg/L (≈ 3.89 µM); in the data set with Escherichia coli [4], 2 mg/L (≈ 3.89 µM); against Escherichia coli [5], 32 mg/L (≈ 62.2 µM); in the data set on Escherichia coli [6] it was 32 mg/L (≈ 62.2 µM). Further, the MIC in the data set with Escherichia coli [7] worked out at 2 mg/L (≈ 3.89 µM); against Escherichia coli [8] it was 0.06 mg/L (≈ 0.117 µM); against Escherichia coli [9], 0.12 mg/L (≈ 0.233 µM).
Consider “BlaVIM-1 (Escherichia coli) (from UniProt Q8GDC1)”, for which the Km in [10] is 800 µM; in [11], 850 µM; in data set [12], 3500 µM; in data set [13], 250 µM; in [14], 130 µM; in [15] it was 50 µM. Besides, the catalytic constant (kcat) in [10] worked out at 60 s⁻¹. Besides, the catalytic efficiency (kcat/Km) in [16] stood at 100000 M⁻¹ s⁻¹; in [17] it was 50000 M⁻¹ s⁻¹; in data set [18] it was 500000 M⁻¹ s⁻¹; in data set [19] it was 700000 M⁻¹ s⁻¹; in data set [20] it was 200000 M⁻¹ s⁻¹; in data set [21], 300000 M⁻¹ s⁻¹.
Regarding `CC1(C)S[C@@H]2[C@H](NC(=O)[C@H](N)c3ccc(O)cc3)C(=O)N2[C@H]1C(=O)O` [AMOXICILLIN], the MIC against Escherichia coli [1] was above 512 mg/L; against Klebsiella pneumoniae [2], above 512 mg/L; with Escherichia coli [3], above 512 mg/L; against Escherichia coli [4], above 512 mg/L; against Escherichia coli [7] it was above 512 mg/L; against Escherichia coli [8], 4 mg/L (≈ 10.9 µM). Further, the MIC is 4 mg/L (≈ 10.9 µM) in the data set on Escherichia coli [9]; above 512 mg/L in the data set with Escherichia coli [22]; above 512 mg/L with Klebsiella pneumoniae [23]; above 512 mg/L in the data set on Escherichia coli [24]; above 512 mg/L in the data set on Escherichia coli [25]; above 512 mg/L in the data set with Escherichia coli [26]. Besides, the MIC with Escherichia coli [27] and in the data set with Escherichia coli [28] was 4 mg/L throughout.
For the compound `CO/N=C(\C(=O)N[C@@H]1C(=O)N2C(C(=O)O)=C(COC(C)=O)CS[C@H]12)c1csc(N)n1` [CEFOTAXIME], the MIC against Escherichia coli [1] is above 512 mg/L; in the data set on Klebsiella pneumoniae [2] it was above 512 mg/L; against Escherichia coli [3] it was 64 mg/L (≈ 141 µM); in the data set on Escherichia coli [4], 64 mg/L (≈ 141 µM); with Escherichia coli [5] it was 32 mg/L (≈ 70.3 µM); in the data set on Escherichia coli [6], 64 mg/L (≈ 141 µM). In addition, the MIC against Escherichia coli [7] was determined as 64 mg/L (≈ 141 µM); in the data set with Escherichia coli [8], 0.12 mg/L (≈ 0.263 µM); against Escherichia coli [9] it was 0.12 mg/L (≈ 0.263 µM).
For `CO/N=C(\C(=O)N[C@@H]1C(=O)N2C(C(=O)O)=C(COC(N)=O)CS[C@H]12)c1ccco1` [CEFUROXIME], the MIC was above 512 mg/L in the data set on Escherichia coli [1]; above 512 mg/L against Klebsiella pneumoniae [2]; above 512 mg/L with Escherichia coli [3]; above 512 mg/L against Escherichia coli [4]; above 512 mg/L against Escherichia coli [7]; 2 mg/L (≈ 4.71 µM) against Escherichia coli [8]. This compound yielded an MIC with Escherichia coli [9] of 4 mg/L (≈ 9.43 µM).
In the case of `C[C@@H](O)[C@H]1C(=O)N2C(C(=O)O)=C(S[C@@H]3CN[C@H](C(=O)Nc4cccc(C(=O)O)c4)C3)[C@H](C)[C@H]12`, the MIC against Escherichia coli [1] stood at 16 mg/L (≈ 33.6 µM); in the data set on Klebsiella pneumoniae [2] it was 16 mg/L (≈ 33.6 µM); with Escherichia coli [3], 2 mg/L (≈ 4.21 µM); against Escherichia coli [4] it was 2 mg/L (≈ 4.21 µM); with Escherichia coli [5], 0.125 mg/L (≈ 0.263 µM); against Escherichia coli [6], 0.125 mg/L (≈ 0.263 µM). The values for the MIC in the data set with Escherichia coli [7], against Escherichia coli [8] and in the data set on Escherichia coli [9] were 1.5 mg/L (≈ 3.15 µM), 0.006 mg/L (≈ 0.0126 µM) and 0.006 mg/L (≈ 0.0126 µM), respectively.
